Consider 27 molecules from ChEMBL document CHEMBL1127605, “Synthesis of naphthalenesulfonic acid small molecules as selective inhibitors of the DNA polymerase and ribonuclease H activities of HIV-1 reverse transcriptase” (J Med Chem, 1994).

Assay [1] has as its system MT4. The assay can be described thus: 50% effective antiviral concentration was determined on HIV-1 (HTLV-IIIB) in MT-4 cells. It counts as functional, cell-based. The conditions noted are these: Homo sapiens.
Assay [2] concerns MT4. As to the kind of experiment: 50% cytotoxic concentration was determined on HIV-1 (HTLV-IIIB) in MT-4 cells. It counts as functional. The conditions noted are these: Homo sapiens.
Assay [3] addresses Human immunodeficiency virus type 1 reverse transcriptase (Human immunodeficiency virus 1, UniProt Q72547). As to the kind of experiment: The 50% inhibitory concentration was measured as inhibition of Ribonuclease H activity of reverse transcriptase.
Assay [4] addresses Human immunodeficiency virus type 1 reverse transcriptase (Human immunodeficiency virus 1) (UniProt Q72547). As to the kind of experiment: Inhibition of DNA polymerase activity of HIV-1 reverse transcriptase (at 50 uM). An outline of the steps:
(§1)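 Recombinant HIV-1 RT (BH-10 proviral clone, E. coli-expressed, purified to homogeneity, ~66 kDa) preincubated 5 min at 30 °C with test compound (50 μM for DNA polymerase, 200 μM for RNase H); reaction started with substrate, 30 min at 37 °C; residual activity expressed relative to initial linear rate without drug.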

Assay [5] has the same target. The assay can be described thus: Inhibition of Ribonuclease H activity of HIV-1 reverse transcriptase (at 200 uM). The essentials: as §1

As to `CCCCCCCCCCCCCCCC(=O)Nc1ccc(S(=O)(=O)O)c2cccc(S(=O)(=O)O)c12`, the EC50 in the assay on MT4 [1] worked out at 100 µM. The same molecule showed a CC50 with MT4 [2] of 225 µM. Further, the IC50 in assay [3] stood at 27.5 µM. Also, the Initial activity in assay [4] worked out at 0.16%; in assay [5], 2.8%.
As for `O=S(=O)(O)c1cc(S(=O)(=O)O)c2cc(NS(=O)(=O)c3ccc(-c4ccc(S(=O)(=O)Nc5ccc6cc(S(=O)(=O)O)cc(S(=O)(=O)O)c6c5)cc4)cc3)ccc2c1`, the Initial activity in assay [4] worked out at 0.9%; in assay [5] it was 28%.
Take `CCCCCCCCCCCCCCCC(=O)Nc1c(OC(=O)CCCCCCCCCCCCCCC)cc(S(=O)(=O)O)c2ccccc12`: the EC50 in the assay on MT4 [1] was > 41 µM. This molecule also displayed a CC50 with MT4 [2] of 41 µM. For the same molecule, the Initial activity in assay [4] turned out to be 0.03%; in assay [5], 5.3%.
With `O=C(Nc1ccc(S(=O)(=O)O)c2cccc(S(=O)(=O)O)c12)c1ccc(C(=O)Nc2ccc(S(=O)(=O)O)c3cccc(S(=O)(=O)O)c23)cc1`, the Initial activity in assay [4] was determined as 90%; in assay [5], 92%.
For `O=C(CCCCCCC(=O)Nc1ccc(S(=O)(=O)O)c2ccccc12)Nc1ccc(S(=O)(=O)O)c2ccccc12` the same measures were 90% and 59%.
In the case of `O=C(Oc1cc(S(=O)(=O)O)cc2cc(S(=O)(=O)O)ccc12)c1ccc(-c2ccc(C(=O)Oc3cc(S(=O)(=O)O)cc4cc(S(=O)(=O)O)ccc34)cc2)cc1`, in the assay on MT4 [1], the EC50 was determined as 81.5 µM. The CC50 in the assay on MT4 [2] is > 500 µM. In assay [3], the IC50 was 14.4 µM. In addition, the results for the Initial activity in assay [4] and in assay [5] were 0.2% and 0%, respectively.
For the molecule `O=C(CCCCCCC(=O)Nc1ccc(S(=O)(=O)O)c2cccc(S(=O)(=O)O)c12)Nc1ccc(S(=O)(=O)O)c2cccc(S(=O)(=O)O)c12`, the Initial activity in assay [4] worked out at 100%; in assay [5] it was 84%.
The matching figures for `O=S(=O)(O)c1cccc2ccc(OS(=O)(=O)c3ccc(-c4ccc(S(=O)(=O)Oc5ccc6cccc(S(=O)(=O)O)c6c5)cc4)cc3)cc12`: 0% and 48%.
As to `CCCCCCCCCCCCCCCC(=O)Nc1c(O)cc(S(=O)(=O)O)c2ccccc12`, in the assay with MT4 [1], the EC50 was > 21 µM. For the same molecule, in the assay on MT4 [2], it took 21 µM to reach half-maximal cytotoxicity (CC50). For the same molecule, the IC50 in assay [3] is 47.6 µM. The Initial activity in assay [4] is 0.02%; in assay [5] it was 3%.
In the case of `Nc1ccc(S(=O)(=O)O)c2cccc(S(=O)(=O)O)c12`, the Initial activity in assay [4] and in assay [5] was 100% in each case.
For `CCCCCCCCCCCCCCCc1nc2c(cc(S(=O)(=O)O)c3ccccc32)o1`, the EC50 in the assay on MT4 [1] is > 42 µM. The midpoint of cytotoxicity in the assay on MT4 [2], the CC50, lay at 42 µM. The Initial activity worked out at 0.2% in assay [4] and 68% in assay [5].
The matching figures for `Cc1cc(C)c(S(=O)(=O)Oc2ccc3cccc(S(=O)(=O)O)c3c2)c(C)c1S(=O)(=O)Oc1ccc2cccc(S(=O)(=O)O)c2c1`: 42 µM, 228 µM, 13% and 23%.
The matching figures for `CC(C)CCCC(C)C1CCC2C3CC=C4CC(OC(=O)Nc5cc(S(=O)(=O)O)cc6cc(S(=O)(=O)O)cc(O)c56)CC[C@]4(C)C3CC[C@]12C` (stereo not given in full): > 500 µM, > 500 µM, 0% and 0%.
Take `Nc1ccc(S(=O)(=O)O)c2ccccc12`: the Initial activity was determined as 100% in assay [4] and 88% in assay [5].
The matching figures for `O=C(CCCCCCCCCCC(=O)Nc1ccc(S(=O)(=O)O)c2cccc(S(=O)(=O)O)c12)Nc1ccc(S(=O)(=O)O)c2cccc(S(=O)(=O)O)c12`: 13% and 16%.
Consider `O=C(CCCCCCCCCCC(=O)Nc1ccc(S(=O)(=O)O)c2ccccc12)Nc1ccc(S(=O)(=O)O)c2ccccc12`, for which it took 260 µM to reach a half-maximal effect in the assay on MT4 [1] (EC50). Moreover, the CC50 in the assay on MT4 [2] is > 500 µM. Further, the Initial activity in assay [4] amounted to 100%; in assay [5], 32%.
On to `O=C(CCCCCCCCC(=O)Nc1cc(S(=O)(=O)O)cc2cc(S(=O)(=O)O)cc(O)c12)Nc1cc(S(=O)(=O)O)cc2cc(S(=O)(=O)O)cc(O)c12`, for which the figures for the Initial activity in assay [4] and in assay [5] were 0% and 30%, respectively.
The matching figures for `O=C(O)c1cc(NS(=O)(=O)c2cccc3c(S(=O)(=O)Nc4cc(C(=O)O)c(O)c(S(=O)(=O)O)c4)cccc23)cc(S(=O)(=O)O)c1O`: 46% and 75%.
In the case of `CCCCCCCCCCCCCCCC(=O)Oc1cc(S(=O)(=O)O)c2ccccc2c1N`, the EC50 in the assay on MT4 [1] was > 38 µM. In the assay on MT4 [2], this molecule had a CC50 of 38 µM. The Initial activity came out at 6.5% in assay [4] and 7.5% in assay [5].
For `CCCCCCCCCCCCCCCC(=O)Nc1ccc(S(=O)(=O)O)c2ccccc12` the same measures were > 47 µM, 47 µM, 100% and 98%.
On to `O=C(CCCCCCCCC(=O)Nc1ccc(S(=O)(=O)O)c2cccc(S(=O)(=O)O)c12)Nc1ccc(S(=O)(=O)O)c2cccc(S(=O)(=O)O)c12`, for which the values for the Initial activity in assay [4] and in assay [5] were 54% and 57%, respectively.
For `O=S(=O)(O)c1cc(S(=O)(=O)O)c2cc(NS(=O)(=O)c3cccc4c(S(=O)(=O)Nc5ccc6cc(S(=O)(=O)O)cc(S(=O)(=O)O)c6c5)cccc34)ccc2c1`, the Initial activity in assay [4] was 16%; in assay [5], 51%.
Take `O=S(=O)(O)c1ccc2c(OS(=O)(=O)c3cccc4c(S(=O)(=O)Oc5cc(S(=O)(=O)O)cc6cc(S(=O)(=O)O)ccc56)cccc34)cc(S(=O)(=O)O)cc2c1`: in the assay on MT4 [1], the EC50 is 39 µM. In the assay on MT4 [2], this molecule came in with a CC50 of 322 µM. The same molecule yielded an IC50 in assay [3] of 215 µM. The Initial activity in assay [4] is 0%; in assay [5], 43%.
Take `O=C(CCCCCCCCC(=O)Nc1ccc(S(=O)(=O)O)c2ccccc12)Nc1ccc(S(=O)(=O)O)c2ccccc12`: the results for the Initial activity in assay [4] and in assay [5] were 94% and 70%, respectively.
The matching figures for `Cc1cc(C)c(S(=O)(=O)Nc2cc(C(=O)O)c(O)c(S(=O)(=O)O)c2)c(C)c1S(=O)(=O)Nc1cc(C(=O)O)c(O)c(S(=O)(=O)O)c1`: 2% and 32%.
For `CCCCCCCCCCCCCCCC(=O)Oc1cc(S(=O)(=O)O)cc2cc(S(=O)(=O)O)cc(OC(=O)CCCCCCCCCCCCCCC)c12` the same measures were 0% and 27%.
For `O=S(=O)(O)c1cccc2ccc(OS(=O)(=O)c3cccc4c(S(=O)(=O)Oc5ccc6cccc(S(=O)(=O)O)c6c5)cccc34)cc12` the same measures were 25% and 17%.

A word on the EC50: it is the concentration needed to bring the measured effect to its halfway point. A word on the CC50: it is the concentration at which the toxic effect on the cells reaches its halfway point. The term IC50 denotes the concentration that inhibits the measured activity by half.
